Laboratory results as given in ChEMBL document CHEMBL1770107, “Design and synthesis of antifungal benzoheterocyclic derivatives by scaffold hopping” (2011).
≈ marks a conversion by molar mass, not a printed value.

Assays:
Type in all cases: functional
Aspergillus fumigatus = test: Antimicrobial activity against Aspergillus fumigatus after 7 days by NCCLS method; settings: 168 h
Summary of the method: (§1)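 Broth serial-dilution MIC in 96-well plates, RPMI 1640 buffered with 0.165 M MOPS. Strains from ATCC or clinical isolates; fluconazole reference. MIC = lowest concentration giving ≥80% growth inhibition (turbidity) versus drug-free control. Read at 24 h for Candida spp., 72 h for C. neoformans, 7 days for filamentous fungi.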

Candida tropicalis = test: Antimicrobial activity against Candida tropicalis after 24 hrs by NCCLS method; summary of the method: as §1
Candida albicans [1] = test: Antimicrobial activity against Candida albicans after 24 hrs by NCCLS method; summary of the method: as §1
Candida parapsilosis = test: Antimicrobial activity against Candida parapsilosis after 24 hrs by NCCLS method; settings: Lodderomyces parapsilosis; summary of the method: as §1
Pichia kudriavzevii = test: Antimicrobial activity against Candida krusei after 24 hrs by NCCLS method; summary of the method: as §1
Cryptococcus neoformans = test: Antimicrobial activity against Cryptococcus neoformans after 72 hrs by NCCLS method; summary of the method: as §1
Nannizzia gypsea = test: Antimicrobial activity against Microsporum gypseum after 7 days by NCCLS method; settings: 168 h; summary of the method: as §1
Trichophyton rubrum = test: Antimicrobial activity against Trichophyton rubrum after 7 days by NCCLS method; settings: 168 h; summary of the method: as §1
Candida albicans [2] = test: Antimicrobial activity against fluconazole resistant Candida albicans clinical isolate after 24 hrs by NCCLS method
Summary of the method: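 Broth serial dilution in RPMI 1640 buffered with 0.165 M MOPS; clinical isolate. MIC80 is the lowest concentration giving 80% or greater turbidity reduction relative to the drug-free growth control, read at 24 h for Candida. Fluconazole is the reference drug.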

SMILES | MIC80 (Aspergillus fumigatus) [µg/mL] | MIC80 (Candida tropicalis) [µg/mL] | MIC80 (Candida albicans [1]) [µg/mL] | MIC80 (Candida parapsilosis) [µg/mL] | MIC80 (Pichia kudriavzevii) [µg/mL] | MIC80 (Cryptococcus neoformans) [µg/mL] | MIC80 (Nannizzia gypsea) [µg/mL] | MIC80 (Trichophyton rubrum) [µg/mL] | MIC80 (Candida albicans [2]) [µg/mL]
CCCCCCCCN1CCc2c(c3cc(I)ccc3n2C)C1 | > 64 | > 64 | 64 (≈ 151 µM) | 16 (≈ 37.7 µM) | 64 (≈ 151 µM) | > 64 | – | – | –
CCCCCCCCN1CCc2c(c3cc(Br)ccc3n2C)C1 | > 64 | > 64 | 64 (≈ 170 µM) | 16 (≈ 42.4 µM) | > 64 | 64 (≈ 170 µM) | – | – | –
CCCCCCCCN1CCc2c(c3cc(F)ccc3n2C)C1 | > 64 | > 64 | 64 (≈ 202 µM) | 64 (≈ 202 µM) | > 64 | > 64 | – | – | –
OC(Cn1cncn1)(Cn1cncn1)c1ccc(F)cc1F [FLUCONAZOLE] | > 64 | 1 (≈ 3.27 µM) | 1 (≈ 3.27 µM) | 1 (≈ 3.27 µM) | 0.5 (≈ 1.63 µM) | 1 (≈ 3.27 µM) | 16 (≈ 52.2 µM) | 4 (≈ 13.1 µM) | –
CCCCCCCNCc1nc2ccccc2[nH]1 | > 64 | > 64 | > 64 | – | – | 64 (≈ 261 µM) | > 64 | 64 (≈ 261 µM) | 32 (≈ 130 µM)
CCCCCCCN1CCc2c(c3cc(Cl)ccc3n2C)C1 | > 64 | > 64 | > 64 | > 64 | > 64 | > 64 | – | – | –
CCCCCCCCN1CCc2c(c3cc(Cl)ccc3n2C)C1 | > 64 | > 64 | > 64 | 64 (≈ 192 µM) | 64 (≈ 192 µM) | > 64 | – | – | –
CCCCCCCn1cnc2ccc(C)cc2c1=O | 64 (≈ 248 µM) | > 64 | > 64 | > 64 | > 64 | > 64 | – | – | –
CCCCCCCCNCc1nc2ccccc2s1 | > 64 | 64 (≈ 232 µM) | 64 (≈ 232 µM) | – | – | 16 (≈ 57.9 µM) | 64 (≈ 232 µM) | 16 (≈ 57.9 µM) | > 64
CCCCCCCN1CCc2c(c3cc(C)ccc3n2C)C1 | 16 (≈ 53.6 µM) | 64 (≈ 214 µM) | 16 (≈ 53.6 µM) | 16 (≈ 53.6 µM) | 64 (≈ 214 µM) | > 64 | – | – | –
CCCCCCCN1CCc2c(c3cc(Br)ccc3n2C)C1 | > 64 | > 64 | > 64 | 64 (≈ 176 µM) | > 64 | 64 (≈ 176 µM) | – | – | –
CCCCCCn1cnc2ccc(C)cc2c1=O | > 64 | > 64 | > 64 | > 64 | > 64 | > 64 | – | – | –
CCCCCCN1CCc2c(c3cc(C)ccc3n2C)C1 | 64 (≈ 225 µM) | 64 (≈ 225 µM) | 64 (≈ 225 µM) | 64 (≈ 225 µM) | 16 (≈ 56.2 µM) | 64 (≈ 225 µM) | – | – | –
CCCCCCCCN1CCc2c(c3cc(C)ccc3n2C)C1 | 16 (≈ 51.2 µM) | 64 (≈ 205 µM) | 16 (≈ 51.2 µM) | 16 (≈ 51.2 µM) | 64 (≈ 205 µM) | > 64 | – | – | –
CCCCCCCNCc1nc2ccccc2o1 | 64 (≈ 260 µM) | 64 (≈ 260 µM) | 64 (≈ 260 µM) | – | – | 16 (≈ 64.9 µM) | 16 (≈ 64.9 µM) | 16 (≈ 64.9 µM) | 64 (≈ 260 µM)
CCCCCCNCc1nc2ccccc2o1 | > 64 | 64 (≈ 275 µM) | 64 (≈ 275 µM) | – | – | 64 (≈ 275 µM) | 16 (≈ 68.9 µM) | 16 (≈ 68.9 µM) | > 64
CCCCCCN1CCc2c(c3cc(Br)ccc3n2C)C1 | 64 (≈ 183 µM) | > 64 | > 64 | > 64 | > 64 | > 64 | – | – | –
CCCCCCN1CCc2c(c3cc(I)ccc3n2C)C1 | > 64 | > 64 | > 64 | 64 (≈ 161 µM) | > 64 | > 64 | – | – | –
CCCCCCN1CCc2c(c3cc(F)ccc3n2C)C1 | > 64 | > 64 | > 64 | > 64 | > 64 | > 64 | – | – | –
CCCCCCCNCc1nc2ccccc2s1 | > 64 | 64 (≈ 244 µM) | 64 (≈ 244 µM) | – | – | 64 (≈ 244 µM) | 16 (≈ 61 µM) | 16 (≈ 61 µM) | 32 (≈ 122 µM)
CCCCCCNCc1nc2ccccc2[nH]1 | > 64 | > 64 | 1 (≈ 4.32 µM) | – | – | > 64 | > 64 | 64 (≈ 277 µM) | > 64
CCCCCCN1CCc2c(c3cc(Cl)ccc3n2C)C1 | 64 (≈ 210 µM) | > 64 | > 64 | > 64 | 64 (≈ 210 µM) | > 64 | – | – | –
CCCCCCCN1CCc2c(c3cc(I)ccc3n2C)C1 | > 64 | > 64 | > 64 | 64 (≈ 156 µM) | > 64 | > 64 | – | – | –
CCCCCCNCc1nc2ccccc2s1 | > 64 | 64 (≈ 258 µM) | 64 (≈ 258 µM) | – | – | 64 (≈ 258 µM) | 64 (≈ 258 µM) | 64 (≈ 258 µM) | 64 (≈ 258 µM)
CCCCCCCCn1cnc2ccc(C)cc2c1=O | > 64 | > 64 | > 64 | > 64 | > 64 | > 64 | – | – | –
CCCCCCCCNCc1nc2ccccc2[nH]1 | 32 (≈ 123 µM) | 16 (≈ 61.7 µM) | > 64 | – | – | 16 (≈ 61.7 µM) | 16 (≈ 61.7 µM) | 16 (≈ 61.7 µM) | 16 (≈ 61.7 µM)
CCCCCCCCNCc1nc2ccccc2o1 | 32 (≈ 123 µM) | 16 (≈ 61.4 µM) | 64 (≈ 246 µM) | – | – | 1 (≈ 3.84 µM) | 8 (≈ 30.7 µM) | 4 (≈ 15.4 µM) | 64 (≈ 246 µM)
CCCCCCCN1CCc2c(c3cc(F)ccc3n2C)C1 | 64 (≈ 212 µM) | > 64 | 64 (≈ 212 µM) | 64 (≈ 212 µM) | > 64 | > 64 | – | – | –
